From BindingDB's records for doi:10.1016/j.bmcl.2012.02.015 (Glaxosmithkline, 2012)

What follows are compounds tested against Muscarinic acetylcholine receptor M3 (Homo sapiens, UniProt P20309) (assay: Antagonist potency at human muscarinic acetylcholine M3 receptor expressed in CHO cells assessed as inhibition of Ach-induced calcium mobilization by FLIPR analysis relative to control).
Muscarinic acetylcholine receptor M3, sequence (P20309 whole entry): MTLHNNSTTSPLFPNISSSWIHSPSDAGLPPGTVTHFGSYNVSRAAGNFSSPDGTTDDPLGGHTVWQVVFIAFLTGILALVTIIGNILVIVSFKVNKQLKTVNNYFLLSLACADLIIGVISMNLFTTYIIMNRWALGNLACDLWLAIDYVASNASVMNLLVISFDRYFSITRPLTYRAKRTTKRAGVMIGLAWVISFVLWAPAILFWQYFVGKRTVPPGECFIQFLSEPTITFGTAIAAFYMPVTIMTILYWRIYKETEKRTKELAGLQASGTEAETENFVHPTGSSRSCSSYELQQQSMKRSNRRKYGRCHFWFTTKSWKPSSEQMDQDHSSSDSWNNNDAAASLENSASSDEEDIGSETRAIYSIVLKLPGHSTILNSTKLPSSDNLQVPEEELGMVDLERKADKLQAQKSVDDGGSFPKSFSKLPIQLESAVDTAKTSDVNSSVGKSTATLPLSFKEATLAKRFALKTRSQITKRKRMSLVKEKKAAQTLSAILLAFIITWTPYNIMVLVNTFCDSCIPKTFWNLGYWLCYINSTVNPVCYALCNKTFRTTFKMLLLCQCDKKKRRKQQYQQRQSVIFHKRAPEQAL
Outline: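 Human M3 receptor in CHO cells, ACh-stimulated calcium mobilization by FLIPR. pA2 derived from the ratio of the ACh EC50 with and without antagonist. Run only where the IC50 was below 10 nM. Values above 11 could not be determined accurately.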
With `CCC[N+]1(C)C2CCC1CC(CC(C#N)(c1ccccc1)c1ccccc1)C2` (stereo not drawn) the Kd was 0.0501 nM. For `COCCOCC[N+]1(C)C2CCC1CC(CC(C#N)(c1ccccc1)c1ccccc1)C2` (stereo not drawn), the Kd was 0.631 nM. `C[N+]1(CC2CC2)C2CCC1CC(CC(C#N)(c1ccccc1)c1ccccc1)C2` (stereo not drawn) gave a Kd of 0.0501 nM. Compound `CC[N+]1(C)C2CCC1CC(CC(C#N)(c1ccccc1)c1ccccc1)C2` (stereo not drawn) has a Kd of 0.0501 nM. In the case of `C[N+]1(CCO)C2CCC1CC(CC(C#N)(c1ccccc1)c1ccccc1)C2` (stereo not drawn), the Kd is reported as 0.158 nM. `C=CC[N+]1(C)C2CCC1CC(CC(C#N)(c1ccccc1)c1ccccc1)C2` (stereo not drawn) was tested, and the Kd was 1.26 nM. With `COCC[N+]1(C)C2CCC1CC(CC(C#N)(c1ccccc1)c1ccccc1)C2` (stereo not drawn) the Kd was 0.501 nM. Work on `C[N+]1(CCCC#N)C2CCC1CC(CC(C#N)(c1ccccc1)c1ccccc1)C2` (stereo not drawn) yielded a Kd of 0.158 nM.
